Tests used:
[1] = target: T1, Human immunodeficiency virus type 1 protease (Human immunodeficiency virus 1, UniProt Q72874); assay: Binding affinity for HIV-1 protease
Summary of the method: (§1)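 Cleavage products were separated by anion-exchange HPLC and the product quantified by fluorescence. Each compound was assayed at least twice and the mean reported; assay SD <±40%.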

[2] = system: Human immunodeficiency virus 1; assay: The concentration required to inhibit HIV-1 RNA synthesis by 90%. Viral RNA quantified by a sandwich hybridization assay; type: functional
Summary of the method: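 Susceptible T-cell lines grown in individual microtiter wells were infected with HIV. Cell-associated viral RNA was measured by RNA hybridization 3 days after infection. […] Assay SD was <±37%. Cytotoxicity was scored separately by tetrazolium dye metabolism, because RNA assay results are valid only at non-cytotoxic doses.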

[3] = target: T1, Human immunodeficiency virus type 1 protease; assay: Inhibitory activity against HIV-1 protease; summary of the method: as §1

| SMILES | Ki [1] | IC90 ([2]; Human immunodeficiency virus 1) | Ki [3] | IC90 [2] |
| --- | --- | --- | --- | --- |
| O=C(Nc1ccc(Br)cn1)c1cccc(CN2C(=O)N(Cc3cccc(C(=O)Nc4ccc(Br)cn4)c3)[C@H](Cc3ccccc3)[C@H](O)[C@@H](O)[C@H]2Cc2ccccc2)c1 | 0.04 nM | 28.2 nM | 0.035 nM |  |
| O=C(Nc1ccc(C(F)(F)F)cn1)c1cccc(CN2C(=O)N(Cc3cccc(C(=O)Nc4ccc(C(F)(F)F)cn4)c3)[C@H](Cc3ccccc3)[C@H](O)[C@@H](O)[C@H]2Cc2ccccc2)c1 | 0.09 nM | 63.4 nM | 0.085 nM |  |
| CC(C)c1nc(CN(C)C(=O)N[C@H](C(=O)N[C@@H](Cc2ccccc2)C[C@H](O)[C@H](Cc2ccccc2)NC(=O)OCc2cncs2)C(C)C)cs1 [RITONAVIR] |  | 76 nM |  |  |
| NNC(=O)c1cccc(CN2C(=O)N(Cc3cccc(C(=O)NN)c3)[C@H](Cc3ccccc3)[C@H](O)[C@@H](O)[C@H]2Cc2ccccc2)c1 | 0.018 nM | 884 nM | 0.018 nM |  |
| CC(C)NC(=O)c1cccc(CN2C(=O)N(Cc3cccc(C(=O)NC(C)C)c3)[C@H](Cc3ccccc3)[C@H](O)[C@@H](O)[C@H]2Cc2ccccc2)c1 | 0.58 nM | 266 nM | 0.579 nM |  |
| CNC(=O)c1cccc(CN2C(=O)N(Cc3cccc(C(=O)NC)c3)[C@H](Cc3ccccc3)[C@H](O)[C@@H](O)[C@H]2Cc2ccccc2)c1 (stereo in doubt; 31) |  |  | 1.9 nM |  |
| O=C(Nc1ncccn1)c1cccc(CN2C(=O)N(Cc3cccc(C(=O)Nc4ncccn4)c3)[C@H](Cc3ccccc3)[C@H](O)[C@@H](O)[C@H]2Cc2ccccc2)c1 | 0.15 nM | 220 nM | 0.152 nM |  |
| O=C(Nc1ccncc1)c1cccc(CN2C(=O)N(Cc3cccc(C(=O)Nc4ccncc4)c3)[C@H](Cc3ccccc3)[C@H](O)[C@@H](O)[C@H]2Cc2ccccc2)c1 | 0.41 nM | 93.7 nM | 0.41 nM |  |
| O=C(Nc1ccccn1)c1cccc(CN2C(=O)N(Cc3cccc(C(=O)Nc4ccccn4)c3)[C@H](Cc3ccccc3)[C@H](O)[C@@H](O)[C@H]2Cc2ccccc2)c1 | 0.01 nM | 2.8 nM | 0.043 nM |  |
| Cc1cccnc1NC(=O)c1cccc(CN2C(=O)N(Cc3cccc(C(=O)Nc4ncccc4C)c3)[C@H](Cc3ccccc3)[C@H](O)[C@@H](O)[C@H]2Cc2ccccc2)c1 | 0.26 nM | 50.3 nM | 0.26 nM |  |
| O=C(Nc1cnccn1)c1cccc(CN2C(=O)N(Cc3cccc(C(=O)Nc4cnccn4)c3)[C@H](Cc3ccccc3)[C@H](O)[C@@H](O)[C@H]2Cc2ccccc2)c1 | 0.02 nM | 3.5 nM | 0.018 nM |  |
| Cc1cc(C)nc(NC(=O)c2cccc(CN3C(=O)N(Cc4cccc(C(=O)Nc5cc(C)cc(C)n5)c4)[C@H](Cc4ccccc4)[C@H](O)[C@@H](O)[C@H]3Cc3ccccc3)c2)c1 | 0.02 nM | 6.6 nM | 0.016 nM |  |
| O=C(Nc1ncc[nH]1)c1cccc(CN2C(=O)N(Cc3cccc(C(=O)Nc4ncc[nH]4)c3)[C@H](Cc3ccccc3)[C@H](O)[C@@H](O)[C@H]2Cc2ccccc2)c1 |  | 45.5 nM | 0.014 nM |  |
| O=C(Nc1nccs1)c1cccc(CN2C(=O)N(Cc3cccc(C(=O)Nc4nccs4)c3)[C@H](Cc3ccccc3)[C@H](O)[C@@H](O)[C@H]2Cc2ccccc2)c1 |  | 1.7 nM |  |  |
| Cc1coc(NC(=O)c2cccc(CN3C(=O)N(Cc4cccc(C(=O)Nc5nc(C)co5)c4)[C@H](Cc4ccccc4)[C@H](O)[C@@H](O)[C@H]3Cc3ccccc3)c2)n1 |  | 59.6 nM | 0.064 nM |  |
| O=C(Nc1nnc(C(F)(F)F)s1)c1cccc(CN2C(=O)N(Cc3cccc(C(=O)Nc4nnc(C(F)(F)F)s4)c3)[C@H](Cc3ccccc3)[C@H](O)[C@@H](O)[C@H]2Cc2ccccc2)c1 |  | 74.8 nM | 0.18 nM |  |
| O=C(NO)c1cccc(CN2C(=O)N(Cc3cccc(C(=O)NO)c3)[C@H](Cc3ccccc3)[C@H](O)[C@@H](O)[C@H]2Cc2ccccc2)c1 | 0.02 nM | 448 nM | 0.02 nM |  |
| Cc1ccnc(NC(=O)c2cccc(CN3C(=O)N(Cc4cccc(C(=O)Nc5nccc(C)n5)c4)[C@H](Cc4ccccc4)[C@H](O)[C@@H](O)[C@H]3Cc3ccccc3)c2)n1 | 0.12 nM | 124 nM | 0.115 nM |  |
| CCNC(=O)c1cccc(CN2C(=O)N(Cc3cccc(C(=O)NCC)c3)[C@H](Cc3ccccc3)[C@H](O)[C@@H](O)[C@H]2Cc2ccccc2)c1 | 0.21 nM | 139 nM | 0.21 nM |  |

| SMILES | Ki [1] | IC90 ([2]; Human immunodeficiency virus 1) | Ki [3] | IC90 [2] |
| --- | --- | --- | --- | --- |
| CC(C)(C)NC(=O)[C@@H]1C[C@@H]2CCCC[C@@H]2CN1C[C@@H](O)[C@H](Cc1ccccc1)NC(=O)[C@H](CC(N)=O)NC(=O)c1ccc2ccccc2n1 |  | 10.4 nM |  |  |
| CNC(=O)c1cccc(CN2C(=O)N(Cc3cccc(C(=O)NC)c3)[C@H](Cc3ccccc3)[C@H](O)[C@@H](O)[C@H]2Cc2ccccc2)c1 (stereo in doubt; 6) | 0.06 nM |  | 0.066 nM | 80.5 nM |
| O=C(NCC(F)(F)F)c1cccc(CN2C(=O)N(Cc3cccc(C(=O)NCC(F)(F)F)c3)[C@H](Cc3ccccc3)[C@H](O)[C@@H](O)[C@H]2Cc2ccccc2)c1 | 0.21 nM | 92.5 nM | 0.21 nM |  |
| O=C(Nc1ccc(Cl)cn1)c1cccc(CN2C(=O)N(Cc3cccc(C(=O)Nc4ccc(Cl)cn4)c3)[C@H](Cc3ccccc3)[C@H](O)[C@@H](O)[C@H]2Cc2ccccc2)c1 | 0.01 nM | 14.7 nM | 0.012 nM |  |
| Cc1cnc(NC(=O)c2cccc(CN3C(=O)N(Cc4cccc(C(=O)Nc5ncc(C)s5)c4)[C@H](Cc4ccccc4)[C@H](O)[C@@H](O)[C@H]3Cc3ccccc3)c2)s1 |  | 17.8 nM | 0.014 nM |  |
| O=C(Nc1nc2ccccc2[nH]1)c1cccc(CN2C(=O)N(Cc3cccc(C(=O)Nc4nc5ccccc5[nH]4)c3)[C@H](Cc3ccccc3)[C@H](O)[C@@H](O)[C@H]2Cc2ccccc2)c1 |  | 3.9 nM |  |  |
| CC(C)CN(C[C@@H](O)[C@H](Cc1ccccc1)NC(=O)O[C@H]1CCOC1)S(=O)(=O)c1ccc(N)cc1 |  | 46 nM |  |  |
| N#CCNC(=O)c1cccc(CN2C(=O)N(Cc3cccc(C(=O)NCC#N)c3)[C@H](Cc3ccccc3)[C@H](O)[C@@H](O)[C@H]2Cc2ccccc2)c1 | 0.063 nM | 596 nM | 0.063 nM |  |
| Cc1ccc(NC(=O)c2cccc(CN3C(=O)N(Cc4cccc(C(=O)Nc5ccc(C)cn5)c4)[C@H](Cc4ccccc4)[C@H](O)[C@@H](O)[C@H]3Cc3ccccc3)c2)nc1 | 0.01 nM | 3.1 nM | 0.011 nM |  |
| CC(C)(C)NC(=O)[C@@H]1CN(Cc2cccnc2)CCN1C[C@@H](O)C[C@@H](Cc1ccccc1)C(=O)NC1c2ccccc2C[C@H]1O (single isomer, unassigned) |  | 50 nM |  |  |
| O=C(Nc1ncc(Cl)cc1Cl)c1cccc(CN2C(=O)N(Cc3cccc(C(=O)Nc4ncc(Cl)cc4Cl)c3)[C@H](Cc3ccccc3)[C@H](O)[C@@H](O)[C@H]2Cc2ccccc2)c1 | 0.24 nM | 43 nM | 0.245 nM |  |
| O=C(Nc1cccnc1)c1cccc(CN2C(=O)N(Cc3cccc(C(=O)Nc4cccnc4)c3)[C@H](Cc3ccccc3)[C@H](O)[C@@H](O)[C@H]2Cc2ccccc2)c1 | 0.29 nM | 123 nM | 0.29 nM |  |
| Cc1ccnc(NC(=O)c2cccc(CN3C(=O)N(Cc4cccc(C(=O)Nc5cc(C)ccn5)c4)[C@H](Cc4ccccc4)[C@H](O)[C@@H](O)[C@H]3Cc3ccccc3)c2)c1 | 0.03 nM | 7.7 nM | 0.027 nM |  |
| O=C(Nc1ccccc1)c1cccc(CN2C(=O)N(Cc3cccc(C(=O)Nc4ccccc4)c3)[C@H](Cc3ccccc3)[C@H](O)[C@@H](O)[C@H]2Cc2ccccc2)c1 | 0.37 nM | 510 nM | 0.43 nM |  |
| Cc1cccc(NC(=O)c2cccc(CN3C(=O)N(Cc4cccc(C(=O)Nc5cccc(C)n5)c4)[C@H](Cc4ccccc4)[C@H](O)[C@@H](O)[C@H]3Cc3ccccc3)c2)n1 | 0.02 nM | 3.2 nM | 0.02 nM |  |
| NC(=O)c1cccc(CN2C(=O)N(Cc3cccc(C(N)=O)c3)[C@H](Cc3ccccc3)[C@H](O)[C@@H](O)[C@H]2Cc2ccccc2)c1 | 0.06 nM | 709 nM | 0.039 nM |  |
| Cc1csc(NC(=O)c2cccc(CN3C(=O)N(Cc4cccc(C(=O)Nc5nc(C)cs5)c4)[C@H](Cc4ccccc4)[C@H](O)[C@@H](O)[C@H]3Cc3ccccc3)c2)n1 |  | 4.1 nM | 0.025 nM |  |
| O=C1N(Cc2ccc(CO)cc2)[C@H](Cc2ccccc2)[C@H](O)[C@@H](O)[C@@H](Cc2ccccc2)N1Cc1ccc(CO)cc1 [DMP-323] |  | 115 nM |  |  |
| O=C(Nc1nncs1)c1cccc(CN2C(=O)N(Cc3cccc(C(=O)Nc4nncs4)c3)[C@H](Cc3ccccc3)[C@H](O)[C@@H](O)[C@H]2Cc2ccccc2)c1 |  | 51.3 nM | 0.11 nM |  |

From ChEMBL document CHEMBL1129454, “HIV protease inhibitory bis-benzamide cyclic ureas: a quantitative structure-activity relationship analysis” (J Med Chem, 1996)
